Reference: ChEMBL document CHEMBL2331096, “Montmorillonite K-10 catalyzed green synthesis of 2,6-unsubstituted dihydropyridines as potential inhibitors of PDE4” (Eur J Med Chem, 2013)

Each compound was assayed against T1, 3',5'-cyclic-AMP phosphodiesterase 4B (Homo sapiens, UniProt Q07343) (assay: Inhibition of recombinant His-tagged PDE4B (unknown origin) expressed in Sf9 cells using cAMP as substrate at 30 uM incubated for 15 mins prior to substrate addition measured after 1 hr by luminescence-based assay).
T1 sequence (Q07343 whole entry): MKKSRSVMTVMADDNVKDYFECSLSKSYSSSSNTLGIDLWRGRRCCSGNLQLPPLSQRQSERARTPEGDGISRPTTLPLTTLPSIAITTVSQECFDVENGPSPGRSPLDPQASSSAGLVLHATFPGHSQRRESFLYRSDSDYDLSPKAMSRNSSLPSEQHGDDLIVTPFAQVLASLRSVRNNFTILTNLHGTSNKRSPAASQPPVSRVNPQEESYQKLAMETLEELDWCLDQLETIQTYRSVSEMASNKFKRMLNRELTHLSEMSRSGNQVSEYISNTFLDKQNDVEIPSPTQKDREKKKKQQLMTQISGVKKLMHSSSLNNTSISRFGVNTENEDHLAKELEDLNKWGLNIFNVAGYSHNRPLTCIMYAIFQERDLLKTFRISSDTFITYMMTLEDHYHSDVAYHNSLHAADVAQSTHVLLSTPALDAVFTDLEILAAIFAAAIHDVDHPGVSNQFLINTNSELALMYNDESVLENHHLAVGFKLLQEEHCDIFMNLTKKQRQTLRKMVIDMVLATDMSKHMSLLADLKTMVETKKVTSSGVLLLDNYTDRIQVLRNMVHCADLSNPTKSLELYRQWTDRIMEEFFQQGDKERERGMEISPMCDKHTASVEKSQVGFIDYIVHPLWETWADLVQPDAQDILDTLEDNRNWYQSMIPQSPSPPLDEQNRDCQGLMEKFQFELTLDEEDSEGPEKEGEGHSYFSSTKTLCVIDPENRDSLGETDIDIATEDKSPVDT
Outline: (§1)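 His-tagged PDE4B made in baculovirus-infected Sf9 cells (lysed 48 h post-infection) and purified on Ni-NTA with imidazole elution. Enzyme (10 ng) pre-incubated 15 min with compound or DMSO vehicle, then 1 h with cAMP substrate; reaction stopped, detection reagent added for 10 min in dark, luminescence (RLU) read. Percent inhibition calculated from RLU relative to vehicle control.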

inhibition [%]	SMILES
78.4	CCOC(=O)C1=CN(c2ccccc2OC)C=C(C(=O)OCC)C1c1ccc(Br)cc1
40.2	CCOC(=O)C1=CN(c2ccc(OC)cc2)C=C(C(=O)OCC)C1c1ccc(F)cc1
69.2	CCOC(=O)C1=CN(c2ccc(OC)cc2OC)C=C(C(=O)OCC)C1c1ccc(F)c(F)c1
35.1	CCOC(=O)C1=CN(c2ccc(OC)cc2)C=C(C(=O)OCC)C1c1ccc(Br)cc1
39.3	CCOC(=O)C1=CN(c2ccc(OC)cc2)C=C(C(=O)OCC)C1c1ccccc1
44.2	CCOC(=O)C1=CN(c2cccc(Cl)c2)C=C(C(=O)OCC)C1c1ccc(F)cc1
46	CCOC(=O)C1=CN(c2ccccc2OC)C=C(C(=O)OCC)C1c1ccc(F)c(F)c1
42	CCOC(=O)C1=CN(c2ccc(OC)cc2)C=C(C(=O)OCC)C1c1cccc(Br)c1
30.4	CCOC(=O)C1=CN(c2ccccc2OC)C=C(C(=O)OCC)C1c1cccc(Cl)c1
29.9	CCOC(=O)C1=CN(c2ccccc2OC)C=C(C(=O)OCC)C1c1ccccc1
33.4	CCOC(=O)C1=CN(c2ccccc2OC)C=C(C(=O)OCC)C1c1ccc(F)cc1
37.3	CCOC(=O)C1=CN(c2ccccc2OC)C=C(C(=O)OCC)C1c1cccc(Br)c1
78.7	CCOC(=O)C1=CN(c2ccc(OC)cc2)C=C(C(=O)OCC)C1c1ccc(F)c(F)c1
59.2	CCOC(=O)C1=CN(c2ccccc2OC)C=C(C(=O)OCC)C1c1ccc(OC)cc1

These compounds were tested against T1, 3',5'-cyclic-AMP phosphodiesterase 4B (assay: Inhibition of recombinant His-tagged PDE4B (unknown origin) expressed in Sf9 cells using cAMP as substrate incubated for 15 mins prior to substrate addition measured after 1 hr by luminescence-based assay).
Outline: as §1

IC50 [µM]	inhibition	SMILES
> 5	Dose-dependent effect	CCOC(=O)C1=CN(c2ccccc2OC)C=C(C(=O)OCC)C1c1ccc(Br)cc1
